Test results published in ChEMBL document CHEMBL1158548, “Tetrahydrochromenoimidazoles as potassium-competitive acid blockers (P-CABs): structure-activity relationship of their antisecretory properties and their affinity toward the hERG channel” (J Med Chem, 2010).
Active and inactive are the calls of the source. The calls are words filed in the database; no cut-off is given here.

How the values were obtained:
Rattus norvegicus = test: Inhibition of pentagastrin-stimulated acid secretion in intraduodenally dosed perfused Sprague-Dawley rat Ghosh Schild model; assay type: functional; conditions: intraduodenal
hERG (KCNH2) = hERG (KCNH2) (Homo sapiens, UniProt Q12809); test: Inhibition of human ERG expressed in CHO-K1 cells at 10 uM by whole-cell patch clamp technique; assay type: cell-based; conditions: CHO-K1 cells that express human ERG
Method in brief: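 CHO-K1 cells stably transfected with hERG; whole-cell patch clamp recording of tail currents with test compound at 10 μM, three cells per compound; relative block of tail current amplitude given as arithmetic mean.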

[1] = Octanol/aqueous KCl distribution coefficient, log D at pH 7.4 by potentiometric titration; assay type: physicochemical
Method in brief: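 Octanol/aqueous KCl distribution coefficient from potentiometric titrations across pH 2.0-11.0 at 25 °C.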

[2] = Partition coefficient, log D by HPLC; assay type: physicochemical; conditions: octanol/water
Method in brief: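 logD by reversed-phase HPLC at 37 °C, calibrated with seven reference substances of known logD.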

[3] = Dissociation constant, pKa at pH 2.0 to 11.0 by potentiometric cosolvent titration; assay type: physicochemical
[4] = Inhibition of H+/K+ ATPase in hog gastric mucosa by malachite green based competitive binding assay; assay type: tissue-based, Sus scrofa
Method in brief: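 Hog gastric mucosa H+/K+-ATPase, isolated enzyme; competitive binding assay run at pH 7.4; pIC50 reported as geometric mean of 4-5 measurements.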

Canis familiaris [5] = test: Inhibition of pentagastrin-stimulated acid secretion in po dosed Beagle dog fistula model assessed as elevation of intragastric pH; assay type: functional, organism-based; conditions: Canis lupus familiaris
Method in brief: (§1)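 Surgically prepared fistula dogs; pentagastrin infused subcutaneously from 1 h after start of pH-metry over 22.5 h; drug or vehicle given orally in capsules 2.5 h after start; intragastric pH recorded continuously for 24 h with combined glass electrode and ambulatory pH meter; duration of pH >5 read from curves.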

Gastric gland = test: Inhibition of acid secretion in New Zealand White rabbit intact gastric glands assessed as [14C]dimethylaminopyridine accumulation by radioactivity; assay type: functional, tissue-based; conditions: Oryctolagus cuniculus
Method in brief: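 Gastric glands isolated intact from New Zealand rabbits; cellular activity read as reduced accumulation of the weak base 14C-dimethylaminopyridine; pIC50 given as geometric mean of 4-5 determinations.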

Canis familiaris [6] = test: Inhibition of pentagastrin-stimulated acid secretion in po dosed Beagle dog fistula model assessed as elevation of intragastric pH after 2 hrs; assay type: functional, organism-based; conditions: Canis lupus familiaris; method in brief: as §1
Canis familiaris [7] = test: Inhibition of pentagastrin-stimulated acid secretion in po dosed Beagle dog fistula model assessed as elevation of intragastric pH after 2.5 hrs; assay type: functional, organism-based; conditions: Canis lupus familiaris; method in brief: as §1
Canis familiaris [8] = test: Inhibition of pentagastrin-stimulated acid secretion in po dosed Beagle dog fistula model assessed as elevation of intragastric pH after 4 hrs; assay type: functional, organism-based; conditions: Canis lupus familiaris; method in brief: as §1
[9] = Clearance in Beagle dog fistula model; assay type: ADME, organism-based, Canis lupus familiaris; conditions: in vivo
[10] = Clearance in Sprague-Dawley rat Ghosh Schild model; assay type: ADME, organism-based; conditions: in vivo
[11] = Oral bioavailability in Sprague-Dawley rat Ghosh Schild model; assay type: ADME, organism-based; conditions: in vivo
[12] = Oral bioavailability in Beagle dog fistula model; assay type: ADME, organism-based, Canis lupus familiaris; conditions: in vivo
Canis familiaris [13] = test: Inhibition of pentagastrin-stimulated acid secretion in Beagle dog fistula model assessed as elevation of intragastric pH at 9 umol/kg, po after 8 hrs; assay type: functional, organism-based; conditions: Canis lupus familiaris; method in brief: as §1
Canis familiaris [14] = test: Inhibition of pentagastrin-stimulated acid secretion in po dosed Beagle dog fistula model assessed as elevation of intragastric pH after 8 hrs; assay type: functional, organism-based; conditions: Canis lupus familiaris; method in brief: as §1

hERG (KCNH2), sequence (Q12809 whole entry): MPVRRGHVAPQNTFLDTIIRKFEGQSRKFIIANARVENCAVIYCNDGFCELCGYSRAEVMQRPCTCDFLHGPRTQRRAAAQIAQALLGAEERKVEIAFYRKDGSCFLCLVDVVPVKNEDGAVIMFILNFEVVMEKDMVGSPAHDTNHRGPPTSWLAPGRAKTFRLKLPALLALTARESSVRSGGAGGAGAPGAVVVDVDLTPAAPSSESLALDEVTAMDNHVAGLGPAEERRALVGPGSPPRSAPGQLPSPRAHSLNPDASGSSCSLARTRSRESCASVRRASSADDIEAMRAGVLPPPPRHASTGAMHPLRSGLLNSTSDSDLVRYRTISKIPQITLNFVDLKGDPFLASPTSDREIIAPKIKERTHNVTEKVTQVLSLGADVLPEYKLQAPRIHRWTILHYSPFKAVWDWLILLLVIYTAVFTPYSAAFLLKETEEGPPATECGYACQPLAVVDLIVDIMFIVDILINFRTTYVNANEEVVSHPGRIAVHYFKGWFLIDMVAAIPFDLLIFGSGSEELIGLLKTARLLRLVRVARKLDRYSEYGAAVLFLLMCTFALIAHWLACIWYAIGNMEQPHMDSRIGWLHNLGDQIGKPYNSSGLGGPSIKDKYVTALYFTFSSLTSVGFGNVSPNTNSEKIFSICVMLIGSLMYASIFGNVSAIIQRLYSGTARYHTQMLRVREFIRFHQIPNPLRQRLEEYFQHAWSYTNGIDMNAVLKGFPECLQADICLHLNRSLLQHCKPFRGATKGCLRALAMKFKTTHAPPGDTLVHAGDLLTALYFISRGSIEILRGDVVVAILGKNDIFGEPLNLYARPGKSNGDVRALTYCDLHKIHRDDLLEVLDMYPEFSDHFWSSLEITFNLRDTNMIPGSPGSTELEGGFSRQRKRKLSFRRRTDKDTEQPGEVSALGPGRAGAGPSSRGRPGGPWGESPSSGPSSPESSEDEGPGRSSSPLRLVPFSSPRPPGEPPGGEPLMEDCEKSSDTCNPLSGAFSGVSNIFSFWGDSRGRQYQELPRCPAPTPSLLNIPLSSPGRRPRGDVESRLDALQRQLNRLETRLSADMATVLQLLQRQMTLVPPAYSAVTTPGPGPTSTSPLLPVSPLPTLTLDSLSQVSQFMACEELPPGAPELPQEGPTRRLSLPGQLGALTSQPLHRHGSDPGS

| Compound | ED50 (Rattus norvegicus) [µmol/kg] | inhibition at 10 µM (hERG (KCNH2)) [%] | logD [1] | logD [2] | pKa ([3]; read-out: pKa) | pIC50 [4] | Activity (Canis familiaris [5]) | IC50 (Gastric gland) [nM] | Activity (Canis familiaris [6]) | pKa [3] | Activity (Canis familiaris [7]) | Activity (Canis familiaris [8]) | clearance [9] [mL/min/kg] | clearance [10] [mL/min/kg] | bioavailability [11] [%] | bioavailability [12] [%] | Activity (Canis familiaris [13]) | Activity (Canis familiaris [14]) |
| --- | --- | --- | --- | --- | --- | --- | --- | --- | --- | --- | --- | --- | --- | --- | --- | --- | --- | --- |
| Cc1nc2c3c(c(C(=O)N(C)C)cc2n1C)CC[C@@H](c1ccc(Cl)cc1)O3 | 0.15 | 84 | 2.92 | 2.9 | 5.59 | 5.1 | Active | 398 | Active | – | – | – | – | – | – | – | – | – |
| CNC(=O)c1cc2c(nc(C)n2C)c2c1CC[C@@H](c1ccccc1C)O2 | 0.25 | 3 | – | 2.7 | – | 5.1 | – | 2510 | – | 5.7 | Active | – | – | – | – | – | – | – |
| Cc1cc(Cl)ccc1[C@@H]1CCc2c(C(=O)N(C)C)cc3c(nc(C)n3C)c2O1 | 0.1 | -6 | 3.4 | 3.2 | 5.59 | 6.1 | – | 200 | – | – | – | Active | – | – | – | – | – | – |
| Cc1ccccc1[C@@H]1CCc2c(C(=O)N(C)C)cc3c(nc(C)n3C)c2O1 | 0.23 | 33 | – | 2.8 | – | 5.3 | – | 794 | – | 5.68 | – | – | 4.67 | 21 | 64 | 72 | Active | – |
| CNC(=O)c1cc2c(nc(C)n2C)c2c1CC[C@@H](c1ccc(Cl)cc1C)O2 | 0.15 | 45 | 3.46 | 3.1 | 5.6 | 4.9 | – | 794 | – | – | – | – | – | – | – | – | – | Active |
